The data set can be described thus: Toxicity liver stage against HepG2, at 10uM. The data set is classed as cell-based. Also on record: test concentration 10 uM, cell line HepG2-A16-CD81EGFP. Particulars: human, HepG2-A16-CD81EGFP cells; read-out: INHIBITION
In outline:
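Uninfected HepG2-A16-CD81EGFP cells, 3 × 10^3 per well, 1536-well, plated on prespotted compound at 10 μM final, parasite-free screening media added to match infected plates; puromycin 10 μM positive, DMSO 0.5% negative; run in parallel with 48 h PbLuc assay at 37 °C, 5% CO2; viability by CellTiter-Glo luminescence, normalized to controls.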
With `CN(C)[C@@H]1CCN(C(=O)NC2CCCC2)[C@H]1Cc1cnn(C)c1`, the cytotoxicity at 10 µM is -0.336%.

With `Cc1cc(NC(C)C(=O)NCC(F)(F)F)nc(-c2ccncc2)n1` (stereo unspecified), the cytotoxicity at 10 µM is 4.96%.

For the compound `Cc1ccc(C(=O)NC(CN2CCCC2)c2ccccc2)c(=O)[nH]1` (stereo unspecified), the cytotoxicity at 10 µM is -2.32%.

For the compound `O=C(NCc1cccnc1N1CCCC(O)C1)c1ccc2[nH]nnc2c1` (stereo unspecified), the cytotoxicity at 10 µM is 11.4%.

For the compound `COCC1CN(C(=O)COc2ccccc2)Cc2cn(C)nc21` (stereo unspecified), the cytotoxicity at 10 µM was 0.55%.

Take `Cc1ccc(C(=O)NS(=O)(=O)c2ccccc2Br)c(=O)[nH]1`: the cytotoxicity at 10 µM was -0.704%.

For the compound `CC(=O)N1CCN(C(=O)c2cnn(-c3ccccc3Cl)c2)CC1`, the cytotoxicity at 10 µM was -8.72%.

As for `CC(=O)N1N=C(c2cccs2)OC1C(=O)Nc1ccc(C)cc1` (stereo unspecified), the cytotoxicity at 10 µM was -4.14%.

For the compound `Cc1nccn1CCCN1CCCC(c2nccn2C)C1` (stereo unspecified), the cytotoxicity at 10 µM was -10.3%.

In the case of `N#Cc1cc(NS(=O)(=O)c2ccc(C(=O)O)cc2F)ccc1F`, the cytotoxicity at 10 µM was -10.9%.

Turning to `CNC(=O)C1(CCCc2cnccn2)CCN1Cc1ccc(C)cc1` (stereo unspecified), the cytotoxicity at 10 µM came to 0.615%.

As for `CCc1nc(CC(=O)N2CCC(C(=O)N3CCCC3)CC2)cs1`, the cytotoxicity at 10 µM is -2.71%.

For `CC(C)c1cc(N2CC[C@H](F)C2)n2nccc2n1`, the cytotoxicity at 10 µM was -2.56%.

For `CC(C(=O)NCc1ccc(N2CCCCCC2)nc1)S(C)(=O)=O` (stereo unspecified), the cytotoxicity at 10 µM was -11.9%.

As to `COCC(=O)N(Cc1cccc(C)c1)Cc1ccccc1OC`, the cytotoxicity at 10 µM is -51.4%.

As for `CN(C)Cc1nnc(C(=O)N(C)Cc2ccc(C(F)(F)F)cc2)o1`, the cytotoxicity at 10 µM is -6.72%.

With `Cc1ncsc1CN1CC[C@H]2OCC[C@@]2(C(=O)NC2CC2)C1`, the cytotoxicity at 10 µM was found to be 2.75%.

`Cc1cnc(CN(C)C2CCN(Cc3ccc(Cl)s3)C2)o1` (stereo unspecified): the cytotoxicity at 10 µM is 5.33%.

On to `Oc1nc(N2CCOCC2)nc2c1CCN(Cc1cccnc1)CC2`, for which the cytotoxicity at 10 µM was -3.71%.

With `CCc1cnccc1C(=O)Nc1ccc(C(N)=O)nc1`, the cytotoxicity at 10 µM was found to be 5.44%.

`CC(c1nc(-c2ccccc2)no1)N1CCc2c(ncn2C2CC2)C1` (stereo unspecified): the cytotoxicity at 10 µM worked out at 7.12%.

`COCc1nc(C2CCN(Cc3ncc[nH]3)CC2)no1`: the cytotoxicity at 10 µM was -23.1%.

On to `COc1cc(C)c(S(=O)(=O)CC(=O)N(C)C(C)C)cc1OC`, for which the cytotoxicity at 10 µM amounted to 4.02%.

Regarding `NC(=O)CNC(c1ccccc1)c1ccccc1`, the cytotoxicity at 10 µM is -10.5%.

For the compound `Cc1cn2c(=O)c(-c3ccnc(NC4CCOCC4)n3)cnc2s1`, the cytotoxicity at 10 µM was -5.5%.

Consider `CCn1ccnc1CN1CCCN(CC2CC2)C(C(C)C)C1` (stereo unspecified), for which the cytotoxicity at 10 µM turned out to be 2.63%.

Take `COc1ccccc1C1(CNc2snc(Cl)c2C#N)CCCC1`: the cytotoxicity at 10 µM is 31.6%.

Consider `CCOc1ccc2[nH]c3c(N(C)CC4OCCO4)ncnc3c2c1`, for which the cytotoxicity at 10 µM amounted to 15.2%.

Regarding `CS(=O)(=O)N1CCCC(C(=O)Nc2cnn(Cc3ccc(F)cc3)c2)C1` (stereo unspecified), the cytotoxicity at 10 µM was -3.64%.

For the compound `CCOCC(O)CN1CCN(C(=O)c2cc(Cl)ccc2F)CC1` (stereo unspecified), the cytotoxicity at 10 µM is -6.54%.

As to `CS(=O)(=O)N1C[C@H]2N(c3ncccn3)CCC[C@@]2(C(=O)NCC2CC2)C1`, the cytotoxicity at 10 µM is -110%.

Take `CN(Cc1ccccc1)CC1CC2(CO1)CN(Cc1cnn(C)c1)C2` (stereo unspecified): the cytotoxicity at 10 µM came to 9.76%.

Consider `CC(C)[C@@H]1CN(CCOc2ccc(Cl)cc2)C[C@H]1NS(C)(=O)=O`, for which the cytotoxicity at 10 µM is -52.4%.

In the case of `CN(C)C(=O)c1cc(-c2cnc(N)nc2)nc2cc(F)ccc12`, the cytotoxicity at 10 µM was 2.54%.

`Cc1ccoc1C(=O)N1CC[C@H]2C[C@H](c3nnc(C4CC4)o3)O[C@@H]2C1`: the cytotoxicity at 10 µM was -105%.

In the case of `CC(C)NC(=O)[C@@H]1C[C@@H]2CCN(Cc3ccoc3)C[C@H]2O1`, the cytotoxicity at 10 µM was -109%.

For the compound `Cc1nn(C)c2c(=O)n(Cc3ccc(C#N)cc3)nnc12`, the cytotoxicity at 10 µM is 3.12%.

For `CCCC(=O)NC1CCCN(c2cncc(Br)c2)C1` (stereo unspecified), the cytotoxicity at 10 µM is -38.5%.

Regarding `Cc1noc(C(C)C)c1C(=O)NCCCOC(C)C`, the cytotoxicity at 10 µM is -9.83%.

Regarding `CCCNC(=O)CNc1cc(C(=O)NCC(F)(F)F)cc(F)c1C`, the cytotoxicity at 10 µM is 10%.

Consider `O=c1c(Cc2ccc(Cl)cc2Cl)c(O)ccn1CC1CC1`, for which the cytotoxicity at 10 µM came out at 13.6%.

In the case of `COc1ccc(C(C)N(C)Cc2nc3c(cnn3C)c(=O)[nH]2)cc1` (stereo unspecified), the cytotoxicity at 10 µM was -7.42%.

Consider `O=S(=O)(NC[C@]12COC[C@H]1CN(c1ncc(F)cn1)C2)C1CC1`, for which the cytotoxicity at 10 µM was -128%.

Regarding `CNC(=O)c1n[nH]c2c1C(c1cccc3c1OC(C)(C)C3)CC(=O)N2` (stereo unspecified), the cytotoxicity at 10 µM was determined as 0.0642%.

In the case of `CCc1n[nH]c(C2CN(Cc3csc(COC)n3)CCO2)n1` (stereo unspecified), the cytotoxicity at 10 µM was 0.753%.

Regarding `N#Cc1ccccc1CN1CCC(c2nccn2CC2CCC2)CC1`, the cytotoxicity at 10 µM was -10.1%.

With `CCC(CO)n1cnc2scc(C)c2c1=O` (stereo unspecified), the cytotoxicity at 10 µM was -7.37%.

Regarding `Cc1occc1CNC(=O)NCCN(C)C1CCCC1`, the cytotoxicity at 10 µM is -19.5%.

On to `Cn1cc(CN2CCn3cc(CNC(=O)c4cccn4C)nc3C2)cn1`, for which the cytotoxicity at 10 µM amounted to 1.85%.

Regarding `Cc1cnc(N2CCC3(CC2)CC(NS(C)(=O)=O)CO3)nc1` (stereo unspecified), the cytotoxicity at 10 µM came out at 2.87%.

As for `O=C1CCOCCN1Cc1ccc(C(F)(F)F)c(F)c1`, the cytotoxicity at 10 µM was -7.63%.

With `CC(C)(O)CCc1ccc(C(=O)N2CCN(CC(F)(F)F)CC2)cc1`, the cytotoxicity at 10 µM was 6.16%.

Regarding `CC(Nc1ccc2c(c1)CCC2)c1nc(C2CC2)no1` (stereo unspecified), the cytotoxicity at 10 µM was 7.92%.

For `COc1cccc2c1OCC(CNC(=O)Cc1c(C)nc(N)nc1C)C2` (stereo unspecified), the cytotoxicity at 10 µM was -140%.

As for `c1nc2c(c(C3CCOC3)n1)CCN(Cc1ccoc1)CC2` (stereo unspecified), the cytotoxicity at 10 µM is 7.01%.

On to `COc1ccccc1CNC(=O)C1=NN(c2ccc(C)cc2)C(=O)CN1`, for which the cytotoxicity at 10 µM was found to be 25.1%.

`O=C(c1coc(-c2ccccc2)n1)N1CCCCC1`: the cytotoxicity at 10 µM was 11.2%.

`CN(Cc1ccc(F)cc1F)CC(C)(CO)CO`: the cytotoxicity at 10 µM is -2.52%.

Regarding `COc1ccccc1C1(O)CCCN(C(=O)c2cnc(SC)nc2)C1` (stereo unspecified), the cytotoxicity at 10 µM was 7.27%.

With `Cc1nc(-c2ccccc2)n(CC(=O)NC2CCCC2)n1`, the cytotoxicity at 10 µM was -0.248%.

As for `CCCc1cc(C(=O)N2CCC3(CCCN(CCO)C3=O)C2)cs1` (stereo unspecified), the cytotoxicity at 10 µM was -144%.

Take `O=C(CC1CCCO1)Nc1ccc2c(ccn2CCN2CCOCC2)c1` (stereo unspecified): the cytotoxicity at 10 µM is 2.55%.

`CC(=O)N1N=C(c2ccccc2)OC1C(=O)N(C)Cc1ccccc1` (stereo unspecified): the cytotoxicity at 10 µM amounted to 2.37%.

As to `Cc1nc(CN2CC3(CCN(c4nccs4)C3)CC2=O)cs1` (stereo unspecified), the cytotoxicity at 10 µM is -0.646%.

`CC(C)[C@]1(O)CN(C(=O)C2(Cn3cccn3)CC2)C[C@H]1C`: the cytotoxicity at 10 µM is 1.79%.

For `Cc1noc(C)c1CN1CCOCC12CCN(c1cnccn1)CC2`, the cytotoxicity at 10 µM was -101%.

As to `COc1ccc(C)cc1CN(C)CC(=O)NC1(C)CCS(=O)(=O)C1` (stereo unspecified), the cytotoxicity at 10 µM turned out to be 1.28%.

On to `CC(=O)N1CCOCC2(CN(Cc3ccc(C)o3)CCO2)C1` (stereo unspecified), for which the cytotoxicity at 10 µM is 6.41%.

With `Cc1nn2cc(CCNC(=O)c3cc(C(C)C)nn3C)nc2s1`, the cytotoxicity at 10 µM was found to be 34.9%.

As to `CCN(C(=O)CN1CCCC1c1cccs1)c1ccccc1C` (stereo unspecified), the cytotoxicity at 10 µM stood at 3.7%.

Regarding `O=C(NCc1cccnc1N1CCCCC1)c1ccc2cc[nH]c2c1`, the cytotoxicity at 10 µM was 4.1%.

These data come from ChEMBL document CHEMBL4513216, “Probing the Open Global Health Chemical Diversity Library for Multistage-Active Starting Points for Next-Generation Antimalarials” (ACS Infect Dis, 2020).
